Measurements taken from ChEMBL document CHEMBL5058577, “EUbOPEN Chemogenomics Library 2 (Multiplex)” (2022).

Test system: HEK-293T
Test: Multiplex assay against HEK293T
Format: toxicity, cell-based
Details: human
In short: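 Live cells carried four stains from seeding: Hoechst33342, BioTracker Green Microtubule Cytoskeleton Dye, MitoTracker Red and Annexin V Alexa Fluor 680. They were imaged on a CQ1 microscope at 37°C and 5% CO2 after compound addition. Using CellPathfinder machine-learning gating, cells were split into Hoechst high-intensity objects or normal cells, normal cells into healthy, pyknosed or fragmented nuclei, and pyknosed cells into mitotic or apoptotic; tubulin, mitochondrial-mass and membrane-permeability phenotypes are per cents of healthy-nucleus cells.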

[1] = 12 h, 1 µM, compound concentration 1 uM, replicate 1
[2] = 12 h, 1 µM, compound concentration 1 uM, replicate 2
[3] = 12 h, 10 µM, compound concentration 10 uM, replicate 1
[4] = 12 h, 10 µM, compound concentration 10 uM, replicate 2
[5] = 24 h, 1 µM, compound concentration 1 uM, replicate 1
[6] = 24 h, 1 µM, compound concentration 1 uM, replicate 2
[7] = 24 h, 10 µM, compound concentration 10 uM, replicate 1
[8] = 24 h, 10 µM, compound concentration 10 uM, replicate 2
[9] = 48 h, 1 µM, compound concentration 1 uM, replicate 1
[10] = 48 h, 1 µM, compound concentration 1 uM, replicate 2
[11] = 48 h, 10 µM, compound concentration 10 uM, replicate 1
[12] = 48 h, 10 µM, compound concentration 10 uM, replicate 2

SMILES: Cc1nc2ccc(Oc3ccc(F)cc3)cc2c(=O)n1C[C@H]1CCCN(C(C)C)C1.Cl
- Population Apoptotic (%) [1]: 40%
- Population Fragmented Nuclei (%) [1]: 7%
- Population Healthy Nuclei (%) [1]: 80%
- Population Hoechst High Intensity Objects (%) [1]: 6%
- Population Membrane Permeable-Phenotype (%) [1]: 0%
- Population Mitochondria Different-Phenotype (%) [1]: 50%
- Population Mitotic Cells (%) [1]: 60%
- Population Normal (%) [1]: 93%
- Population Pyknosed Nuclei (%) [1]: 11%
- Population Tubulin-Different-Phenotype (%) [1]: 42%
- Total Cell Count [1]: 381
- Population Apoptotic (%) [2]: 61%
- Population Fragmented Nuclei (%) [2]: 5%
- Population Healthy Nuclei (%) [2]: 70%
- Population Hoechst High Intensity Objects (%) [2]: 27%
- Population Mitochondria Different-Phenotype (%) [2]: 69%
- Population Mitotic Cells (%) [2]: 38%
- Population Normal (%) [2]: 72%
- Population Pyknosed Nuclei (%) [2]: 24%
- Population Tubulin-Different-Phenotype (%) [2]: 34%
- Total Cell Count [2]: 204
- Population Apoptotic (%) [3]: 54%
- Population Fragmented Nuclei (%) [3]: 7%
- Population Healthy Nuclei (%) [3]: 78%
- Population Hoechst High Intensity Objects (%) [3]: 17%
- Population Membrane Permeable-Phenotype (%) [3]: 0%
- Population Mitochondria Different-Phenotype (%) [3]: 81%
- Population Mitotic Cells (%) [3]: 45%
- Population Normal (%) [3]: 82%
- Population Pyknosed Nuclei (%) [3]: 13%
- Population Tubulin-Different-Phenotype (%) [3]: 76%
- Total Cell Count [3]: 405
- Population Apoptotic (%) [4]: 61%
- Population Fragmented Nuclei (%) [4]: 8%
- Population Healthy Nuclei (%) [4]: 74%
- Population Hoechst High Intensity Objects (%) [4]: 20%
- Population Mitochondria Different-Phenotype (%) [4]: 94%
- Population Mitotic Cells (%) [4]: 38%
- Population Normal (%) [4]: 79%
- Population Pyknosed Nuclei (%) [4]: 17%
- Population Tubulin-Different-Phenotype (%) [4]: 73%
- Total Cell Count [4]: 310
- Population Apoptotic (%) [5]: 31%
- Population Fragmented Nuclei (%) [5]: 11%
- Population Healthy Nuclei (%) [5]: 80%
- Population Hoechst High Intensity Objects (%) [5]: 4%
- Population Membrane Permeable-Phenotype (%) [5]: 0%
- Population Mitochondria Different-Phenotype (%) [5]: 36%
- Population Mitotic Cells (%) [5]: 68%
- Population Normal (%) [5]: 95%
- Population Pyknosed Nuclei (%) [5]: 8%
- Population Tubulin-Different-Phenotype (%) [5]: 27%
- Total Cell Count [5]: 553
- Population Apoptotic (%) [6]: 37%
- Population Healthy Nuclei (%) [6]: 72%
- Population Hoechst High Intensity Objects (%) [6]: 22%
- Population Mitochondria Different-Phenotype (%) [6]: 52%
- Population Mitotic Cells (%) [6]: 62%
- Population Normal (%) [6]: 77%
- Population Pyknosed Nuclei (%) [6]: 16%
- Population Tubulin-Different-Phenotype (%) [6]: 20%
- Total Cell Count [6]: 281
- Population Apoptotic (%) [7]: 49%
- Population Fragmented Nuclei (%) [7]: 10%
- Population Healthy Nuclei (%) [7]: 73%
- Population Hoechst High Intensity Objects (%) [7]: 12%
- Population Membrane Permeable-Phenotype (%) [7]: 3%
- Population Mitochondria Different-Phenotype (%) [7]: 67%
- Population Mitotic Cells (%) [7]: 50%
- Population Normal (%) [7]: 87%
- Population Pyknosed Nuclei (%) [7]: 15%
- Population Tubulin-Different-Phenotype (%) [7]: 70%
- Total Cell Count [7]: 525
- Population Apoptotic (%) [8]: 68%
- Population Fragmented Nuclei (%) [8]: 11%
- Population Healthy Nuclei (%) [8]: 75%
- Population Hoechst High Intensity Objects (%) [8]: 23%
- Population Membrane Permeable-Phenotype (%) [8]: 0%
- Population Mitochondria Different-Phenotype (%) [8]: 88%
- Population Mitotic Cells (%) [8]: 31%
- Population Normal (%) [8]: 76%
- Population Pyknosed Nuclei (%) [8]: 12%
- Population Tubulin-Different-Phenotype (%) [8]: 68%
- Total Cell Count [8]: 334
- Population Apoptotic (%) [9]: 27%
- Population Fragmented Nuclei (%) [9]: 19%
- Population Healthy Nuclei (%) [9]: 75%
- Population Hoechst High Intensity Objects (%) [9]: 1%
- Population Membrane Permeable-Phenotype (%) [9]: 1%
- Population Mitochondria Different-Phenotype (%) [9]: 22%
- Population Mitotic Cells (%) [9]: 72%
- Population Normal (%) [9]: 98%
- Population Pyknosed Nuclei (%) [9]: 5%
- Population Tubulin-Different-Phenotype (%) [9]: 14%
- Total Cell Count [9]: 901
- Population Apoptotic (%) [10]: 60%
- Population Fragmented Nuclei (%) [10]: 13%
- Population Healthy Nuclei (%) [10]: 80%
- Population Hoechst High Intensity Objects (%) [10]: 7%
- Population Membrane Permeable-Phenotype (%) [10]: 0%
- Population Mitochondria Different-Phenotype (%) [10]: 36%
- Population Mitotic Cells (%) [10]: 39%
- Population Normal (%) [10]: 92%
- Population Pyknosed Nuclei (%) [10]: 6%
- Total Cell Count [10]: 380
- Population Apoptotic (%) [11]: 47%
- Population Fragmented Nuclei (%) [11]: 15%
- Population Healthy Nuclei (%) [11]: 74%
- Population Hoechst High Intensity Objects (%) [11]: 11%
- Population Membrane Permeable-Phenotype (%) [11]: 2%
- Population Mitochondria Different-Phenotype (%) [11]: 60%
- Population Mitotic Cells (%) [11]: 52%
- Population Normal (%) [11]: 88%
- Population Pyknosed Nuclei (%) [11]: 9%
- Population Tubulin-Different-Phenotype (%) [11]: 62%
- Total Cell Count [11]: 754
- Population Apoptotic (%) [12]: 67%
- Population Fragmented Nuclei (%) [12]: 17%
- Population Healthy Nuclei (%) [12]: 72%
- Population Hoechst High Intensity Objects (%) [12]: 22%
- Population Membrane Permeable-Phenotype (%) [12]: 0%
- Population Mitochondria Different-Phenotype (%) [12]: 69%
- Population Mitotic Cells (%) [12]: 32%
- Population Normal (%) [12]: 78%
- Population Tubulin-Different-Phenotype (%) [12]: 58%
- Total Cell Count [12]: 459
